From ChEMBL document CHEMBL1124965, “Synthesis and dopamine agonist properties of (+-)-trans-3,4,4a,10b-tetrahydro-4-propyl-2H,5H-[1]benzopyrano [4,3-b]-1,4-oxazin-9-ol and its enantiomers” (J Med Chem, 1990)
pIC50: −log10 of the molar value.

Legend:
[1] = tested on: Rattus norvegicus; assay: Inhibition of dopamine neuronal firing activity in the rat substantia nigra DA neutrons (2.2 mg/kg administered intraperitoneally); assay type: functional
Outline: (§1)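 Chloral hydrate-anesthetized rats; zona compacta DA cells recorded, identified by waveform and firing pattern, site confirmed histologically. Drug given ip via indwelling catheter. Baseline is the mean of the 2 min before injection; effect is the mean over the 1-min period of maximal inhibition; percent decrease, N = 3–4 cells.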

[2] = tested on: Rattus norvegicus; assay: Inhibition of gamma-butyrolactone-stimulated DOPA synthesis in the corpus striatum of rats (30 mg/kg administered intraperitoneally); assay type: functional
Outline: (§2)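 Male Long-Evans rats dosed 30 min before GBL (750 mg/kg ip) plus decarboxylase inhibitor NSD 1015 (100 mg/kg ip); killed 30 min later. Striatal DOPA measured by HPLC with electrochemical detection. Expressed as percentage reversal versus GBL/NSD 1015-treated animals; N = 4–5.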

[3] = tested on: Rattus norvegicus; assay: Reversal of reserpine-induced depression in rat (dose administered subcutaneously) Values generated from three doses;5-10 rats were used per dose.; assay type: functional; details: sc
Outline: (§3)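 Rats pretreated with reserpine 5 mg/kg 24 h before testing; drug given sc and reversal of spontaneous locomotor inhibition measured; ED50 derived from three doses with 5–10 rats per dose.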

[4] = tested on: Rattus norvegicus; assay: Inhibition of gamma-butyrolactone-stimulated DOPA synthesis in the corpus striatum of rats (dose administered subcutaneously); assay type: functional; details: sc; outline: as §2
[5] = tested on: Mus musculus; assay: Inhibition of locomotor activity (LMA) in mice by the compound administered intraperitoneally.; assay type: functional
Outline: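 Spontaneous exploratory locomotor activity in mice after ip dosing; ED50 derived from four doses with at least three animals per dose.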

[6] = tested on: Rattus norvegicus; assay: Inhibition of locomotor activity (LMA) in rats generated from four doses of 5-12 animals per dose (dose administered subcutaneously); details: sc
[7] = tested on: Rattus norvegicus; assay: Inhibition of locomotor activity (LMA) in rats generated from four doses of 5-12 animals per dose (dose administered po)
[8] = species on record: Rattus norvegicus; assay: Inhibition of gamma-butyrolactone-stimulated DOPA synthesis in the corpus striatum of rats; assay type: functional; outline: as §2
[9] = target: T1, D(2) dopamine receptor (Rattus norvegicus, UniProt P61169); assay: Concentration inhibiting specific binding of [3H]haloperidol to Dopamine receptor D2 from rat striatal brain.
[10] = target: T1, D(2) dopamine receptor; assay: Affinity for [3H]N-propylnorapomorphine (NPA) Dopamine receptor D2
[11] = tested on: Rattus norvegicus; assay: Reversal of reserpine-induced depression in rat (dose administered subcutaneously); assay type: functional; details: sc; outline: as §3
[12] = tested on: Rattus norvegicus; assay: Inhibition of dopamine neuronal firing activity in the rat substantia nigra DA neutrons (0.25 mg/kg administered intraperitoneally); assay type: functional; outline: as §1
[13] = tested on: Rattus norvegicus; assay: Inhibition of gamma-butyrolactone-stimulated DOPA synthesis in the corpus striatum of rats (2 mg/kg administered intraperitoneally); assay type: functional; outline: as §2
[14] = tested on: Rattus norvegicus; assay: Reversal of reserpine-induced depression in rat (dose administered subcutaneously) Values generated from three doses; 5-10 rats were used per dose.; details: sc
[15] = Mus musculus, ip, read-out: ED50

T1 sequence (P61169 whole entry): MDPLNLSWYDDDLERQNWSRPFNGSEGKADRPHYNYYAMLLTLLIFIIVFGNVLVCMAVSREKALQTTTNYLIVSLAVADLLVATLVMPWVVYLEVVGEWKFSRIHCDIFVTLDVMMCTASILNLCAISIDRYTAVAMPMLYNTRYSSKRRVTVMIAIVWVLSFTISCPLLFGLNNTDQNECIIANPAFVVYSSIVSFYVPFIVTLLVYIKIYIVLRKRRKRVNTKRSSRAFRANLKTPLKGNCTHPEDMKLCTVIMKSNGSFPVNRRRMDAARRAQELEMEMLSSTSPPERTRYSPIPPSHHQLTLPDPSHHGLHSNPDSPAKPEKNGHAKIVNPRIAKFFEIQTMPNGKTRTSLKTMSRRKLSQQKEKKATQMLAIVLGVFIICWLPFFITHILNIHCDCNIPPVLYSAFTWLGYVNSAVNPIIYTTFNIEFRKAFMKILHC

| Compound | Decrease [1] [%] | Percent reversal of GBL-stimulated DOPA synthesis [2] [%] | ED50 [3] [mg/kg] | ED50 [4] [mg/kg] | ED50 [5, 15] [mg/kg] | ED50 [6] [mg/kg] | ED50 [7] [mg/kg] | Dose [8] [%] | pIC50 [9] | pIC50 [10] | ED50 [11] [mg/kg] | ED50 [5] [mg/kg] | Decrease [12] [%] | Increase [13] [%] | ED50 [14] [mg/kg] |
| --- | --- | --- | --- | --- | --- | --- | --- | --- | --- | --- | --- | --- | --- | --- | --- |
| CCCN(CCC)C1COc2ccc(O)cc2C1 (stereo not given) | 100 | 100 | 13.4 | 0.04 | 11.3 | 0.17 |  |  |  |  |  |  |  |  |  |
| CCCN1CCO[C@@H]2c3cc(O)ccc3OC[C@H]21 | 100 | 88.4 |  | 0.03 |  | 0.03 | 5.8 | 100 | 6.39 | 6.91 | 6.25 | 5.4 |  |  |  |
| CCCN1CCO[C@H]2c3cc(O)ccc3OC[C@@H]21 | 9 | 0 |  |  | > 30 |  |  |  | < 4.00 |  |  |  |  |  |  |
| CCCN1CCO[C@@H]2c3cc(O)ccc3OC[C@H]21 (racemic) | 99 | 61.8 |  |  |  |  |  |  | 6.05 |  |  | 11 |  |  |  |
| CN1CCc2cccc3c2[C@H]1Cc1ccc(O)c(O)c1-3 [APOMORPHINE] |  |  |  | 0.06 | 0.3 | 0.021 |  |  |  |  |  |  | 100 | 100 | 0.096 |
